# RAD54 branch – inhibitors of human RAD54 branch migration. inhibition, % at 10.4 µM. RAD54 Holliday junction branch migration, FAM/BHQ fluorescence. hit rate 0.14% among 360,000. AID 602329;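 active = mean normalized replicate activity at least 40 and at least half of replicates scoring 40 or more; inconclusive = only one of the two criteria met; inactive = mean below 40 and under half of replicates reaching 40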;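 note: 0% = median of neutral control wells and 100% = median of positive control wells; inhibitors cause a drop in the FAM fluorescence signal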
# AF4-AF9 inh – MLL-AF4/AF9 protein interaction inhibition | AID 651704 | inhibition, % at 10 µM | hit rate 0.47% among 350,000 | P42568 | AlphaScreen, biotin-AF4 peptide binding to FLAG-AF9;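 active = every replicate reaching a set inhibition limit, whatever the replicate mean, cut at about 25% in these data; inconclusive = mean inhibition reaches that limit but some replicates miss it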;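 note: 0% = plate neutral control median and 100% = total signal loss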
# RAD52 anneal inh – blocks human RAD52 DNA annealing; recombinant RAD52 DNA annealing, FRET fluorescence; P43351; hit rate 0.46% among 360,000; AID 651710; inhibition, % at 18.7 µM;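 active = every replicate showing at least 50% inhibition; inconclusive = mean inhibition at least 50% but not in every replicate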
# E-sel inducer – E-selectin induction on HUVECs; P16581; HUVEC E-selectin immunofluorescence imaging; normalized: neutral wells 0, TNF-alpha wells 100; activation, % at 7.58 µM; hit rate 0.37% among 260,000; AID 686992;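 active = mean E-selectin-positive cell signal at least 10% of the positive control, reached in at least 60% of replicates, without over 20% cell loss; inconclusive = no rule given, readout overlaps actives, possibly toxicity-flagged; inactive = the rest, including those meeting only one limit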
# Target sequence (P16581 whole entry, looked up): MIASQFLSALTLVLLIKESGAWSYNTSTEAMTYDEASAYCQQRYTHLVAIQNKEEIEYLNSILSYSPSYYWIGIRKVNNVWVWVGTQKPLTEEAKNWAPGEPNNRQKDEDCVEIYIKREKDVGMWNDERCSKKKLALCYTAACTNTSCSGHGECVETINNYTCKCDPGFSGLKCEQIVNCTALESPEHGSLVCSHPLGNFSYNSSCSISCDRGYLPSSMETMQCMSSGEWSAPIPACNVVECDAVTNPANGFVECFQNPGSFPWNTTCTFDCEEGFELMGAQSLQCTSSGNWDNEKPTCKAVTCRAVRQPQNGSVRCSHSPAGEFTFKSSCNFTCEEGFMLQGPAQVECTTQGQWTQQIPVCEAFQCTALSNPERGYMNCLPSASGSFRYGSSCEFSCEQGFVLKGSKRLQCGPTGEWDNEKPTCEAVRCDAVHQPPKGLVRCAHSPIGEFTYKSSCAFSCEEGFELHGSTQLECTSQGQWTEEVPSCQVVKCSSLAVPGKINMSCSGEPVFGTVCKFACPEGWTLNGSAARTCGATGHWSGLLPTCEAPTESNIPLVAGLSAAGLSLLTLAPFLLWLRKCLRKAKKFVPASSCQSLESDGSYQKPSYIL
#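 System: HUVEC, human umbilical vein endothelial cells; quantity: 3,000 cells/well; buffer or medium: EGM-2 medium, gelatin-coated wells; dosing: single-point compound dose; detection: immunofluorescence imaging; evaluation: % PE-positive cells; benchmarks: TNF-alpha, DMSO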
# Ecoli rRNA inh – inhibits bacterial ribosomal RNA function over humanized ribosomes; E. coli WT GFP vs humanized-ribosome RFP mutants, fluorescence, 24 h; active compounds read low; DMSO median 0, no signal -100; GFP signal change (wild-type ribosome), % (no concentration beside the values); hit rate 1.6% among 350,000; AID 720706;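 active = significant combined selectivity score with lowered wild-type GFP, culture density cut under 30%, mutant RFP and density less affected; inactive = any of these conditions unmet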
# GSIS activator – GLuc luminescence reporter in INS-1E cells, primary screen for activators of glucose-dependent secretion of insulin; INS-1E GLuc reporter insulin secretion, 2-3 h; activation, % at 16.6 µM; hit rate 0.61% among 370,000; AID 743287;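 active = lowest replicate activation of at least 40%, so every replicate reaches that level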;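 note: 0% = median of neutral control wells and 100% = median of IBMX positive control wells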
# DNA binding – counter-screen for Rad54 inhibitors: DNA binding compounds. Acridine orange-DNA displacement, fluorescence polarization, 20 min. shares compounds with RAD54 branch. AID 651673. AC50, µM (doses to about 35 µM), inactives show at the top dose activity change, negative = DNA binding. hit rate 8% among 460;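 active = signal drop giving an AC50 within twice the top valid tested concentration of each sample, actives reach about 35 µM in these data; inactive = activity opposite to expected, plus the rest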;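 note: polarization loss reports compound binding to salmon sperm DNA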
# DNA binder FP – binds DNA, flagging false RAD52 inhibitor hits; hit rate 8% among 1,000; AC50, µM; shares compounds with RAD52 anneal inh; AID 652128; Salmon sperm DNA/acridine orange FP displacement, DNA binding;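 active = fitted half-maximal concentration for signal loss at or below twice the highest dose tested, in every separate run, actives reach about 64 µM in these data; inconclusive = runs disagree, or flat partial signal loss, or poor fit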
# Starred values were filed as active, the others as inactive; i = inactive; ? = inconclusive; . = not tested or not shown. An excerpt weighted towards active compounds, which were near 2.6% of everything screened.
SMILES,RAD54 branch,AF4-AF9 inh,RAD52 anneal inh,E-sel inducer,Ecoli rRNA inh,GSIS activator,DNA binding,DNA binder FP
N=c1n(CCN2CCCCC2)c2ccccc2n1CC(=O)c1cccc([N+](=O)[O-])c1,87*,1,75*,0,-16,2,-10%,i
O=C([C@H]1[C@H](CO)[C@H]2Cn3c(ccc(C4=CCCCC4)c3=O)[C@@H]1N2Cc1nccs1)N1CCOCC1,-25,-11,2,0,4,4,.,.
C[C@H]1CN([C@@H](C)CO)C(=O)Cc2cc(NS(=O)(=O)c3ccccc3)ccc2O[C@@H]1CN(C)Cc1ccc(-c2ccccc2)cc1,-5,-1,-11,0,-3,0,.,.
O=C(Cc1csc(-c2ccccc2)n1)Nc1ccc(C(F)(F)F)cc1,1,.,.,.,.,3,.,.
COc1ccc2c(c1)c1ncn(CCN3CCCC3)c(=O)c1n2C,59*,.,.,.,.,.,3%,.
Cc1cccc(-c2cc(N3CCCN(C)CC3)n3nccc3n2)c1,?,30*,103*,69*,5,-7,-6%,i
CCN(CC)CCNC(=S)Nc1ccc2nc(N3CCN(C)CC3)cc(C)c2c1,85*,7,87*,-2,12,33,-14%,i
CCCN1CCN(C(=S)Nc2ccc3nc(N4CCN(CC)CC4)cc(C)c3c2)CC1,62*,7,89*,-3,-2,-5,3%,i
COc1ccc(Cn2cc3c(-c4ccc(F)cc4)nnc-3c3cc(OC)c(OC)cc32)cc1,64*,-9,-243,0,74,.,0%,.
COc1ccc(-c2cc3nc(NCCN4CCCC4)n(C)c(=O)c3s2)cc1OC,70*,9,84*,0,4,-5,0%,i
Cc1ccc(S(=O)(=O)N2CCOCC2)c(C)c1NS(C)(=O)=O,?,.,.,0,.,18,0%,.
O=C(NCCCN1CCCC1)c1cc2c(Cl)nc3ccccc3c2s1,?,9,63*,0,-11,14,-22%,42µM*
NCc1csc(Nc2nncc3ccccc23)n1,75*,8,30,0,12,.,-8%,.
CCOc1ncccc1C(=O)NCc1ccc(OC)cc1,-3,.,.,.,.,.,.,.
CCN(CC)CCNC(=O)c1cc2c(=O)n(C)c3ccccc3c2s1,62*,2,31,1,-2,22,-14%,.
O=C(C[C@H]1C=C[C@H](NC(=O)c2cccnc2)[C@H](CO)O1)NCc1ccc(Cl)c(Cl)c1,-6,-2,6,0,2,-4,.,.
COc1ccc(-c2oc3ncnc(NCCCN(C)C)c3c2-c2ccc(OC)cc2)cc1,75*,?,85*,.,-20,107,17%,i
Cc1ccc(C)c(N2CCN(C(=S)Nc3ccc4nc(N5CCN(C)CC5)cc(C)c4c3)CC2)c1,?,3,11,.,-7,12,5%,.
CN(C)CCNC(=O)c1cccc(-c2cnc3c(NC=O)cc(-c4cccc(F)c4)cn23)c1,?,7,91*,0,-39,.,-3%,i
COCC#Cc1ccc([C@H]2[C@H](CO)N3CCCCN(S(=O)(=O)c4ccc(OC)cc4)C[C@@H]23)cc1,-6,-2,-34,0,2,6,.,.
c1ccc2c(NCCc3c[nH]c4ccccc34)c3ccccc3nc2c1,93*,44*,97*,0,3,-16,36µM*,41µM*
OCCNc1nc(Nc2ccc(O)cc2)nc2ccccc12,52*,9,48,0,0,.,8%,.
Cn1nc(-c2ccccc2)cc1NS(=O)(=O)c1ccc(C#N)cc1,?,-3,-7,0,5,26,-8%,.
c1c[nH]c(CN2CCN(Cc3ncc[nH]3)CC2)n1,?,28*,56*,1,.,.,-11%,i
CCC(=O)N1CCC2(CC1)CN(C(=O)c1ccccn1)[C@H](CO)c1c2c2ccc(OC)cc2n1C,.,0,.,0,2,16,.,.
SMILES,RAD54 branch,AF4-AF9 inh,RAD52 anneal inh,E-sel inducer,Ecoli rRNA inh,GSIS activator,DNA binding,DNA binder FP
CCN(CC)CCCNC(=O)c1ccc2c3n(nc2c1)-c1ccc(Cl)cc1CO3,52*,10,65*,0,14,-8,-4%,i
CN(C)CCCNc1ncnc2sc(-c3ccccc3)cc12,64*,13,68*,-1,4,6,-18%,?
CN(C)CCCNc1nc2cc(-c3ccc(C(=O)N4CCN(C)CC4)cc3)sc2c(=O)n1C,?,2,75*,0,4,-5,-16%,.
CC(C)CCNC(=O)[C@H](CSCc1ccccc1)N1Cc2ccccc2C1=O,1,-7,-9,.,-7,-11,.,.
COc1cccc(NC(=O)N(C)C[C@H]2Oc3ncc(C4=CCCCC4)cc3C(=O)N([C@H](C)CO)C[C@@H]2C)c1,7,0,-6,0,2,-23,.,.
OCCN1CCN(c2nc(-c3ccccc3O)nc3ccccc23)CC1,73*,15,30,.,-45,11,5%,.
COc1ccc(CCNC(=O)c2cc3c(=O)n4ccccc4nc3n(CCCN3CCOCC3)c2=N)cc1OC,?,4,54*,.,17,14,14%,i
CN(C)C(=O)c1cccc(-c2ccccc2[C@@H]2[C@@H](C#N)N(C(=O)C3CCCCC3)[C@H]2CO)c1,.,-3,3,0,1,-12,.,.
CN(C)CCNC(=O)c1c(NC(=O)c2ccccc2)sc2c1CCCC2,58*,10,53*,.,-35,12,-7%,i
Cc1ccc(C(=O)NC2CCCCCCC2)cc1S(=O)(=O)N1CCOCC1,2,2,-11,0,1,1,.,.
CN(C)CC/C=C1\c2cc(F)ccc2CSc2ccccc21,.,.,.,.,.,-23,.,.
COc1ccc(Nc2c3ccccc3nc3ccccc23)cc1,101*,13,73*,1,0,25,27µM*,11µM*
COc1cccc(CN2CC3(CCN(C(=O)Nc4c(C)noc4C)CC3)c3c([nH]c4cc(OC)ccc34)[C@@H]2CO)c1,.,.,.,.,4,1,.,.
Cc1noc(C)c1NC(=O)N(C)C[C@@H]1Oc2ccc(NC(=O)Cc3cn(C)c4ccccc34)cc2C(=O)N([C@H](C)CO)C[C@H]1C,-3,-11,-5,.,-3,20,.,.
Cc1cc(C(=O)Nc2c(C)cccc2C)n(-c2ccccc2)n1,5,-4,-9,0,1,8,.,.
COc1ccc2c(=O)c(C(=O)NCc3ccccc3)c[nH]c2c1,-11,-1,-10,1,-2,13,.,.
Cc1cccn2c(=O)c3cc(C(=O)NCCN4CCOCC4)c(=N)n(CCCN4CCOCC4)c3nc12,92*,-2,78*,0,7,-9,8%,i
CNC(C)C#Cc1ccc2oc3cccc(OC)c3c(=O)c2c1 (stereo unspecified),?,-1,-5,.,-16,8,-14%,.
C[C@@H]1CN([C@@H](C)CO)C(=O)c2cc(NC(=O)Nc3ccccc3)ccc2O[C@@H]1CN(C)S(=O)(=O)c1ccc(F)cc1,6,-8,10,0,2,-26,.,.
COc1cccc(/C=N/NC(=O)c2ccc(CN3c4cccc5cccc(c45)S3(=O)=O)cc2)c1,-5,3,-12,.,8,.,.,.
CCN(CC)CCCN(C(=O)c1ccco1)c1nc(-c2ccc(Cl)cc2)cs1,59*,26*,79*,0,-38,-20,6%,i
CN(C)CCNc1cc(-c2ccncc2)nc2ccccc12,57*,3,80*,.,20,10,0%,i
C[C@@H]1CN([C@H](C)CO)C(=O)c2cc(NC(=O)Nc3cccc4ccccc34)ccc2O[C@H]1CN(C)C,7,0,4,-6,5,24,.,.

# Source: PubChem BioAssay (Broad Institute)
